Measurements: ChEMBL document CHEMBL6177920, “Natural product-inspired [3 + 2] cycloaddition-based spirooxindoles as dual anticancer agents: synthesis, characterization, and biological evaluation by in vitro and in silico methods” (RSC Med Chem, 2025)
Activity calls are given as the source filed them. No cut-off for these calls is given here.

Experiments:
HCT-15 [1] = test: Antiproliferative activity against human HCT-15 cells assessed as inhibition of cell proliferation incubated for 24 to 72 hrs by SRB assay; format: functional, cell-based
In short: (§1)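 Cells seeded 1 × 10^4/well in DMEM + 10% FBS, incubated overnight at 37 °C, 5% CO2. Treated with serial dilutions, 62.5–1000 µM for MDA-MB-468 and 62.5–2000 µM for HCT 15, for 24, 48 and 72 h. DMSO 0.5% in the 2x working stock. Sulforhodamine-B read-out, % inhibition = (control − sample)/control × 100. Triplicate experiments, ≥4 replicates per concentration.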

HCT-15 [2] = test: Induction of cell cycle arrest in human HCT-15 cells assessed as decrease in cells at G2/M phase at 100 uM; format: functional, cell-based
In short: (§2)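 HCT 15 cells at 2 × 10^5/2 mL/well treated 48 h with 50, 100 or 200 µM, with DMSO control. Trypsinized, centrifuged 300 × g for 5 min, fixed 30 min in cold 70% ethanol on ice. Treated with RNase A 4 h, then propidium iodide 10 min at room temperature. Flow cytometry gave % sub-G0/G1, G0/G1, S and G2/M.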

HCT-15 [3] = test: Induction of cell cycle arrest in human HCT-15 cells assessed as decrease in cells at G0/G1 phase at 100 uM; format: functional, cell-based; in short: as §2
MDA-MB-468 [4] = test: Induction of apoptosis in human MDA-MB-468 cells assessed as cell death by measuring red signals by acridine orange/EtBr staining based analysis; format: functional; conditions: read-out: LD50 (the source's name)
In short: (§3)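 Cells seeded 0.3 × 10^6/well and grown about 36 h. Exposed 48 h to 250, 500 and 1000 µM (MDA-MB-468) or 500, 1000 and 2000 µM (HCT 15); 0.5% DMSO control. Trypsinized, stained 5 min with EtBr (100 µM) plus acridine orange (100 µM). Fluorescence microscopy counted green live versus orange dead cells, reported as % dead cells.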

HCT-15 [5] = test: Induction of cell cycle arrest in human HCT-15 cells assessed as decrease in cells at S phase at 100 uM; format: functional, cell-based; in short: as §2
MDA-MB-468 [6] = test: Antiproliferative activity against human MDA-MB-468 cells assessed as inhibition of cell proliferation incubated for 24 to 72 hrs by SRB assay; format: functional, cell-based; in short: as §1
MDA-MB-468 [7] = test: Induction of apoptosis in human MDA-MB-468 cells assessed as increase in caspase 3 activity; format: functional, cell-based
In short: (§4)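 Cells seeded 5 × 10^5/2 mL and incubated overnight at 37 °C. Treated 24 h at 37 °C with 62.5–1000 µM (MDA-MB-468) or 62.5–2000 µM (HCT 15), then a further 24 h incubation step. Trypsinized, fixed in cold 70% ethanol 30 min at −20 °C, PBS-washed, stained 30 min in the dark at room temperature with anti-caspase-3/7 antibody. FACS on FL1 gave % caspase-3 cells; mean ± SD of triplicates.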

HCT-15 [8] = test: Induction of apoptosis in human HCT-15 cells assessed as decrease in caspase 3 activity; format: functional, cell-based; in short: as §4
HCT-15 [9] = test: Induction of cell cycle arrest in human HCT-15 cells assessed as decrease in cells at sub G0/G1 phase at 100 uM; format: functional, cell-based; in short: as §2
HCT-15 [10] = test: Induction of apoptosis in human HCT-15 cells assessed as cell death by measuring red signals by acridine orange/EtBr staining based analysis; format: functional; conditions: read-out: LD50 (the source's name); in short: as §3
HCT-15 [11] = test: Induction of cell cycle arrest in human HCT-15 cells assessed as decrease in cells at S phase at 50 to 200 uM; format: functional, cell-based; conditions: dose 50-200 µM
In short: (§5)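 MDA-MB-468 or HCT 15 cells were seeded at 2 × 10^5 per 2 mL well in 6-well plates and exposed for 48 h to 50, 100 or 200 µM, with DMSO as control. Cells were trypsinized, spun 300×g for 5 min at 25 °C and fixed in cold 70% ethanol (30 min, ice). RNase A (100 µM, 4 h) was added, then PI (stock 50 µM, 10 min, RT). Phase distribution (sub-G0/G1, G0/G1, S, G2/M) was read by flow cytometry.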

MDA-MB-468 [12] = test: Induction of cell cycle arrest in human MDA-MB-468 cells assessed as decrease in cells at G2/M phase at 50 to 200 uM; format: functional, cell-based; conditions: dose 50-200 µM; in short: as §5
MDA-MB-468 [13] = test: Induction of apoptosis in human MDA-MB-468 cells assessed as increase in caspase 3 activity at 62.5 to 1000 uM; format: functional, cell-based; conditions: dose 62.5-1000 µM
In short: (§6)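 Cells were plated at 5 × 10^5 per 2 mL in 6-well plates and held overnight at 37 °C in CO2. They were then treated for 24 h at 37 °C, with MDA-MB-468 at 62.5–1000 µM and HCT 15 at 62.5–2000 µM. Cells were trypsinized, fixed 30 min at −20 °C in cold 70% ethanol, PBS-washed and labelled with anti-caspase-3/7 antibody (30 min, dark, RT). Flow cytometry (FL1) gave % caspase-3-expressing cells, triplicate, mean ± SD.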

MDA-MB-468 [14] = test: Induction of cell cycle arrest in human MDA-MB-468 cells assessed as decrease in cells at G0/G1 phase at 100 to 200 uM; format: functional, cell-based; conditions: dose 100-200 µM; in short: as §5
HCT-15 [15] = test: Induction of cell cycle arrest in human HCT-15 cells assessed as decrease in cells at G0/G1 phase at 50 to 200 uM; format: functional, cell-based; conditions: dose 50-200 µM; in short: as §5
MDA-MB-468 [16] = test: Induction of cell cycle arrest in human MDA-MB-468 cells assessed as increase in cells at G0/G1 phase at 50 uM; format: functional, cell-based; in short: as §5
HCT-15 [17] = test: Induction of cell cycle arrest in human HCT-15 cells assessed as accumulation of cells at G2/M phase at 200 uM (reference value: 12.25 %); format: functional; conditions: time 48 hrs
HCT-15 [18] = test: Induction of apoptosis in human HCT-15 cells assessed as decrease in caspase 3 activity at 2000 uM; format: functional, cell-based; in short: as §6
MDA-MB-468 [19] = test: Induction of cell cycle arrest in human MDA-MB-468 cells assessed as decrease in cells at S phase at 50 to 200 uM; format: functional, cell-based; conditions: dose 50-200 µM; in short: as §5
MDA-MB-468 [20] = test: Induction of cell cycle arrest in human MDA-MB-468 cells assessed as increase in cells at sub G0/G1 phase at 200 uM (reference value: 1.78 %); format: functional; in short: as §5
HCT-15 [21] = test: Induction of cell cycle arrest in human HCT-15 cells assessed as decrease in cells at G2/M phase at 200 uM; format: functional, cell-based; in short: as §2
MCF7 = test: Induction of cell cycle arrest in human MCF7 cells assessed as increase in cells at sub G0/G1 phase at 200 uM incubated for 48 hrs by flow cytometric analysis (reference value: 2.57 %); format: functional
HCT-15 [22] = test: Induction of cell cycle arrest in human HCT-15 cells assessed as reduction in G0/G1 phase at 200 uM; format: functional, cell-based; in short: as §2
HCT-15 [23] = test: Induction of cell cycle arrest in human HCT-15 cells assessed as reduction in S phase at 200 uM; format: functional, cell-based; in short: as §2

With `O=c1[nH]cc(F)c(=O)[nH]1` [FLUOROURACIL] the IC50 (HCT-15 [1]) was 579 µM, the Activity (HCT-15 [2]) was “Active” and the Activity (HCT-15 [3]) was “Active”. For the same molecule, the CC50 (MDA-MB-468 [4]) was 495 µM, the Activity (HCT-15 [5]) was “Active” and the IC50 (MDA-MB-468 [6]) was 551 µM. The IC50 (MDA-MB-468 [7]) was 495 µM, the IC50 (HCT-15 [8]) was 426 µM and the Activity (HCT-15 [9]) was “inactive”. The CC50 (HCT-15 [10]) was 426 µM.
For `CCOc1ccc([C@@H]2C3CSCN3[C@]3(C(=O)Nc4ccccc43)[C@H]2C(=O)c2ccc(C)cc2)cc1OC` (stereo not given in full), the IC50 (HCT-15 [1]) was 274 µM, the Activity (HCT-15 [11]) was “Active” and the Activity (MDA-MB-468 [12]) was “Active”. The Activity (MDA-MB-468 [13]) was “Active”, the Activity (MDA-MB-468 [14]) was “Active” and the Activity (HCT-15 [15]) was “Active”. The CC50 (MDA-MB-468 [4]) was 281 µM, the IC50 (MDA-MB-468 [6]) was 361 µM and the IC50 (MDA-MB-468 [7]) was 407 µM. The IC50 (HCT-15 [8]) was 365 µM, the Activity (MDA-MB-468 [16]) was “inactive” and the Activity (HCT-15 [17]) was 43.5%. The Activity (HCT-15 [18]) was “inactive”, the Activity (MDA-MB-468 [19]) was “Active” and the CC50 (HCT-15 [10]) was 312 µM. It also gave an Activity (MDA-MB-468 [20]) of 44.5%.
For `C=C1CC[C@H](O)C/C1=C/C=C1\CCC[C@]2(C)[C@@H]([C@H](C)CCCC(C)C)CC[C@@H]12` [CHOLECALCIFEROL], the Activity (HCT-15 [21]) was “Active”, the Activity (MCF7) was 46.66% and the Activity (HCT-15 [22]) was “Active”. For the same molecule, the Activity (HCT-15 [23]) was “Active”.
